Assay outcomes from PubChem BioAssay.
HSP90 refold inh: HSP90 refolding inhibition in rabbit reticulocyte lysate. inhibition, % at 5.6 µM. hit rate 0.91% among 290,000. luciferase refolding luminescence, 3 h;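 active = inhibition above the screen-wide mean plus 3 SD, computed separately per campaign, cut at about 16% in these data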;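 note: 0% = DMSO wells and 100% = 60 µM geldanamycin wells; inhibitors lower the luminescence because luciferase stays unfolded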
STAT1 inh: reduces IFN-gamma driven STAT1 reporter signal; AID 920; inhibition, % at 5.5 µM; NIH 3T3 STAT1-luciferase reporter, luminescence; hit rate 0.35% among 200,000;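 active = inhibition above a set limit, the mean inhibition across all tested compounds plus 3 SD, cut at about 34% in these data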;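 note: 0% = IFN-gamma with DMSO and 100% = IFN-gamma with 300 µM nifuroxazide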
TRAIL sens C8: sensitizes caspase-8 expressing cells to TRAIL; hit rate 1% among 360,000; AID 624354; inhibition (viability loss, TRAIL sensitization), % at 10 µM; NB7+C8 cells + TRAIL, ATPlite viability luminescence;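 active = compounds causing at least 50% loss of cell viability in the single-dose screen, relative to plate controls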
PPC-1+TRAIL kill: PPC-1 cancer cell killing with TRAIL present; PPC-1 cells + TRAIL, ATPLite viability luminescence; cell killing (% activity), % at 4 µM or 5 µM; hit rate 0.41% among 220,000; AID 1443;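 active = cell killing above 50% in the first pass at 4 µM, then a duplicate retest at 5 µM averaging 50% or more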;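 note: plate controls were cells with TRAIL plus DMSO for no effect and medium-only wells lacking cells for full effect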
STAT3 inh: STAT3 signaling inhibition | U3A cells, IL-6 STAT3-luciferase reporter, luminescence; host cell line lacks STAT1 | inhibition, % at 5.5 µM | hit rate 0.89% among 190,000 | AID 862;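 active = inhibition above the mean inhibition across all screened compounds plus 3 SD, cut at about 44% in these data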;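 note: 0% = DMSO only wells and 100% = 100 µM nifuroxazide control wells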
STAT3 act-1: increases IL-6 driven STAT3 reporter signal; U3A cells, IL-6 STAT3-luciferase reporter, luminescence; 100% = signal with IL-6 EC80 alone; activation (% of control), % at 5.6 µM; hit rate 0.91% among 190,000; AID 871;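 active = activation above the screen-wide mean of compound activation plus 3 SD, cut at about 130% in these data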;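 note: 0% = background luminescence of wells with medium and substrate only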
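system = STAT3-luciferase reporter U3A cells | reagent = IL-6 stimulus at 33 ng/mL final | timing = 1 h compound pre-exposure, 6 h IL-6 stimulation, 37 °C | measured by = luminescence | evaluation = % activation versus median of IL-6-stimulated wells | control set = IL-6-only wells as 100% reference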
STAT3 act-2: confirmation of STAT3 signaling activators. hit rate 64% among 1,200. U3A STAT3-luciferase reporter, IL-6 potentiation, luminescence; U3A cells lack STAT1; 100 means same as IL-6 alone. AID 1267. shares compounds with STAT3 act-1. potentiation (% of control), % at 5.7 µM;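 active = percent activation of the STAT3 luciferase reporter above a set limit taken from the earlier primary screen, cut at about 130% in these data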;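 note: 0% = background signal of medium plus substrate and 100% = median of IL-6 with DMSO wells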
NFkB act 2: counter-screen for STAT3 activators: NF-kappaB activation | shares compounds with STAT3 act-1 | human cells, NF-kappaB reporter activation | activation (% of control), % at 5.7 µM | hit rate 11% among 1,200 | AID 1309; in the data active = activation above about 120%;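 note: reporter induced by TNF-alpha stimulation; 100% = median of stimulated DMSO wells and 0% = no signal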
STAT1 act STAT3c: activates STAT1, counter-screen to STAT3 activators; shares compounds with STAT3 act-1; NIH 3T3 STAT1-luciferase reporter, IFN-gamma, luminescence; activation (% of control), % at 5.7 µM; hit rate 13% among 1,200;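 active = activation above the solvent-only control well mean plus 3 SD, set per screening run, cut at about 120% in these data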;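 note: 100% = IFN-gamma with DMSO median signal so 100% means no change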
* marks the source's active call; other numbers are inactive results; / = not tested or not shown. This is a sample that favours compounds with a hit; in the whole collection about 2.3% have one here.

SMILES	HSP90 refold inh	STAT1 inh	TRAIL sens C8	PPC-1+TRAIL kill	STAT3 inh	STAT3 act-1	STAT3 act-2	NFkB act 2	STAT1 act STAT3c
COc1cc([C@@H]2c3cc4c(cc3[C@H](O)[C@H]3COC(=O)[C@H]23)OCO4)cc(OC)c1OC	2.9	-14.4	3.9	1.9	-56.8	152.3*	118.1	163.9*	107.8
CCCCn1c2ccccc2c2nnc(SCC(=O)NC3=NN=C(c4ccccc4)CS3)nc21	6.1	2.4	/	15.3	-50.0	136.4*	107.4	110.5	117.7
Cc1ccc(C(=O)NN2C(=O)C3C4C=CC(C4)[C@@H]3C2=O)cc1 (some centres undefined)	-0.2	/	2.6	-14.2	/	/	/	/	/
Cc1ccc(NCC(=O)N/N=C/c2cc3ccccc3nc2Cl)cc1	0.7	8.7	-1.8	17.2	-90.0	177.6*	171.4*	113.2	107.4
O=C(c1cc[n+]([O-])cc1)N1CCc2c([nH]c3ccccc23)C1c1ccccc1Cl (centres undefined)	0.0	10.2	-20.1	1.6	-83.0	176.5*	155.0*	99.8	91.3
CCOC(=O)CC(=O)CSc1nc2ccc(C)cc2cc1C#N	-1.7	-40.4	4.0	14.2	-6.0	110.2	/	/	/
CC(=O)n1cc(Nc2ccc([N+](=O)[O-])cc2)c2ccccc21	0.4	0.2	1.7	20.3	-50.8	141.0*	137.0*	95.5	100.0
COc1ccc(OCc2n(CC(=O)OC3CC(C)CCC3C(C)C)c3ccccc3[n+]2C)cc1 (centres undefined)	4.7	/	32.9	37.1	/	/	/	/	/
C=C(C)CSc1nc2ncccc2[nH]1	-1.2	-5.1	-8.4	-0.5	3.2	101.0	/	/	/
COc1ccc(Nc2ccc3c(c2)=NC2(CCCCC2)[N+]=3[O-])cc1	2.5	-23.4	37.1	-2.5	3.9	98.8	/	/	/
CC(C)NC(=O)C1(C)CN(S(C)(=O)=O)CC(=O)N1CCCn1ccnc1 (centres undefined)	/	/	-2.1	/	/	/	/	/	/
CN(C)S(=O)(=O)c1cccc(C(=O)N2CCc3ccccc32)c1	-0.1	3.7	1.7	16.6	-52.8	147.8*	125.9	108.5	107.6
CCOC(=O)c1c(C)oc2c1c1c(c3ccccc32)OCN(Cc2ccccn2)C1	6.1	-7.4	13.2	-9.0	-62.7	150.3*	126.2	98.6	93.4
Cc1[nH]c2ccccc2c1C1(O)C(=O)N(Cc2ccc3c(c2)OCO3)c2ccccc21 (centres undefined)	4.3	14.3	1.8	12.7	-40.7	137.0*	134.1*	105.1	105.4
CCn1c(=NC(=O)c2ccco2)sc2cccc(F)c21	0.2	-23.7	6.9	21.3	-47.6	144.3*	130.4	113.5	125.1*
Cc1ccc(C)c(NC(=O)c2cc3ccccc3o2)c1	-1.8	/	22.1	/	/	/	/	/	/
Cc1cc(N)n2ncc(-c3ccc(F)cc3)c2n1	-1.8	-42.8	7.3	22.5	-14.7	116.6	/	/	/
Cc1nc2ccc(Br)cn2c1C(=O)N/N=C\c1ccccc1[N+](=O)[O-]	-2.1	7.1	-14.1	8.2	-49.8	147.7*	132.5	97.1	101.6
O=C(Nc1ccccc1)N1CCn2c1nc1ccccc12	3.9	2.9	2.0	23.6	-68.9	161.4*	139.2*	99.3	94.8
COc1cccc2c1C(=N)c1c(O)c3c(c(O)c1C2=O)CC(O)(C(C)=O)CC3OC1CC(N)C(O)C(C)O1 (centres undefined)	/	/	49.7	/	/	/	/	/	/
Cc1occc1C(=O)NC(C)C1CCCO1 (centres undefined)	0.8	0.7	-3.8	18.6	-0.2	102.7	/	/	/
Cc1cccc(NC(=O)C2=C(O)c3ccccc3N(C)S2(=O)=O)c1	0.8	1.0	-6.9	-2.8	-60.4	155.0*	95.0	108.8	99.0
CCCCS(=O)(=O)Nc1ccc2cn[nH]c2c1	-4.1	-1.9	10.0	18.3	-47.1	143.3*	139.0*	100.5	98.9
CCOC(=O)c1cc2ccc3ccccc3c2oc1=O	1.1	/	-3.8	/	/	/	/	/	/
CN(C)c1ccc(/C=C2\c3ccccc3C(=O)N2c2ccccc2)cn1	/	/	-9.3	/	/	/	/	/	/
SMILES	HSP90 refold inh	STAT1 inh	TRAIL sens C8	PPC-1+TRAIL kill	STAT3 inh	STAT3 act-1	STAT3 act-2	NFkB act 2	STAT1 act STAT3c
C/C(=C\C(=S)Nc1ccccc1)Nc1cccc2ccccc12	8.7	-14.2	0.7	18.4	-58.3	155.3*	142.2*	108.7	118.7
O=C(NN=C1CCCCCCC1)c1ccc2ccccc2n1	-2.7	-12.1	2.2	27.8	-62.9	153.8*	139.8*	107.1	118.8
CC(C)C[C@@H](CN1CCCC1CN1C(=S)NC[C@@H]1Cc1ccc(O)cc1)N1C[C@H](Cc2ccccc2)N(CC2CCCCCC2)C1=S (some centres undefined)	/	/	23.2	/	/	/	/	/	/
O=C(NC1=NCCS1)C1CC(=O)N(c2ccc(Cl)cc2)C1 (centres undefined)	-1.4	-6.3	-7.4	3.0	-0.3	105.3	/	/	/
Nc1cc2c(cc1O)CCCC2	6.2	-7.2	2.2	14.3	-35.2	137.4*	182.8*	118.3	146.9*
Nc1nc2ncc(CNc3ccc(C(=O)N[C@@H](CCC(=O)O)C(=O)O)cc3)nc2c(=O)[nH]1	2.8	/	6.9	/	/	/	/	/	/
COC(=O)c1c(NC(=O)CN2CCN(c3ccccc3OC)CC2)c2cc(C)ccc2n1C	-3.1	-1.7	-6.7	10.3	-42.0	142.7*	134.9*	107.4	100.4
O=C(Nc1ccccc1O)c1ccc(Cl)cc1	1.7	8.7	14.6	3.5	-53.8	151.8*	141.0*	115.0	103.7
Cc1ccc2[nH]c(-c3cccc(F)c3)cc(=O)c2c1	-1.9	-22.9	20.9	30.3	-53.6	142.4*	110.1	142.8*	116.3
CCOC(=O)c1ccc(NC2=CC(=O)C(=O)c3ccccc32)cc1	5.3	0.2	94.0*	-2.7	-46.2	144.5*	128.3	106.8	102.1
O=C(c1ccc(F)cc1)N1CCN2C(=O)c3ccccc3C12c1ccc(Cl)cc1 (centres undefined)	3.0	26.8	2.9	15.5	-96.7	203.8*	146.3*	115.5	97.0
CN(N)c1nc(-c2ccccc2)nnc1C(F)(F)F	5.2	-2.3	-17.3	-6.4	24.8	84.2	/	/	/
